Broadly, the inhibition is the percentage by which the read-out fell short of the control. Higher therefore signals strong suppression. As usually defined, the MIC is the lowest concentration found to suppress growth. Low values mean inhibition by little substance, high ones a need for much substance.

Converted amounts (≈) assume the structure as drawn.

Experimental findings from ChEMBL document CHEMBL1149821, “Antimycobacterial activity of diphenylpyraline derivatives” (Eur J Med Chem, 2008) are described below.

Data set [1] is described as follows: Cytotoxicity against HEK293 cells by MTT assay. To be noted: human, read-out: LC50 (the source's name). The class given is cell-based. The method in brief: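 HEK-293 cells seeded at 12 000 cells/well in DMEM with 10% FCS at 37 °C, 5% CO₂. After 48 h, half the medium was renewed. Hydrochloride salts in 17% glycerine/33% DMSO/50% water were added; vehicle served as control. After 72 h, MTT was added for 3 h, then formazan was solubilised with 10% SDS/0.01 M HCl. A544 (reference 640 nm) was read, and LC50 came from a Boltzmann sigmoidal fit.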
(Tetrazolium dyes change colour on reduction, which living cells bring about.)

The test system of data set [2] is Mycobacterium tuberculosis. Kind of data set: Antimicrobial activity against Mycobacterium tuberculosis H37Rv at 6.25 ug/ml by alamar blue assay. The class given is functional. A digest of the protocol:
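M. tuberculosis H37Rv (ATCC 27294) tested in the TAACF screening program by microplate Alamar Blue assay (MABA) at a single concentration of 6.25; read-out was percent growth inhibition.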

The test system of data set [3] is Mycobacterium tuberculosis. Kind of data set: Antimicrobial activity against Mycobacterium tuberculosis H37Rv by alamar blue assay. The class given is functional. A digest of the protocol: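 M. tuberculosis H37Rv (ATCC 27294) microplate Alamar Blue assay (MABA), run within the TAACF screening program.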
(In general: Alamar Blue is a resazurin reagent that responds to reducing activity.)

As for `NNC(=O)c1ccncc1` [ISONIAZID], the CC50 in data set [1] was more than 576 µg/mL. In data set [2], this compound registered an inhibition at 6.25 µg/mL of more than 99%.
For `Clc1ccc(C(OC2CCN(CCc3ccccc3)CC2)c2ccc(Cl)cc2)cc1`, the CC50 in data set [1] stood at 17.3 µg/mL (≈ 39.2 µM). Moreover, 6.25 µg/mL produced 56% inhibition in data set [2].
For `CC(C)[C@H]1C[C@@H](OC(c2ccccc2)c2ccccc2)CCN1c1ccccc1` (relative stereo), the CC50 in data set [1] came to 69.4 µg/mL (≈ 180 µM). This compound also showed an inhibition at 6.25 µg/mL in data set [2] of 36%.
The matching figures for `CC(C)[C@H]1C[C@@H](OC(c2ccc(Cl)cc2)c2ccc(Cl)cc2)CCN1CCc1ccccc1` (racemic): 76.5 µg/mL (≈ 158 µM) and 0%.
As to `CN1CCC(OC(c2ccc(Cl)cc2)c2ccc(Cl)cc2)CC1`, the CC50 in data set [1] came out at 25.5 µg/mL (≈ 72.7 µM). For the same compound, in data set [2], the inhibition at 6.25 µg/mL came out at 65%.
On to `c1ccc(CCN2CCC(OC(c3ccccc3)c3ccccc3)CC2)cc1`, for which the CC50 in data set [1] is 14.9 µg/mL (≈ 40.2 µM). The same compound registered an inhibition at 6.25 µg/mL in data set [2] of 8%.
Take `CC(C)[C@H]1C[C@@H](OC(c2ccc(Cl)cc2)c2ccc(Cl)cc2)CCN1C` (racemic): in data set [1], the CC50 stood at 17.9 µg/mL (≈ 45.7 µM). The same compound yielded an inhibition at 6.25 µg/mL in data set [2] of 74%.
Consider `CC(C)[C@H]1C[C@@H](OC(c2ccccc2)c2ccccc2)CCN1C` (relative stereo), for which, in data set [1], the CC50 was determined as 98.1 µg/mL (≈ 303 µM). This compound also gave an inhibition at 6.25 µg/mL in data set [2] of 68%.
Consider `CC(C)[C@H]1C[C@@H](OC(c2ccccc2)c2ccccc2)CCN1CCc1ccccc1` (racemic), for which the CC50 in data set [1] is 62.8 µg/mL (≈ 152 µM). In addition, the inhibition at 6.25 µg/mL in data set [2] stood at 0%.
On to `CC1(C)C[C@@H](OC(c2ccccc2)c2ccccc2)CCN1c1ccccc1` (racemic), for which the CC50 in data set [1] stood at 65.1 µg/mL (≈ 175 µM). In data set [2], this compound registered an inhibition at 6.25 µg/mL of 3%.
`c1ccc(C(O[C@H]2CCN(c3ccccc3)[C@@H](c3ccccc3)C2)c2ccccc2)cc1` (relative stereo): the CC50 in data set [1] is 77.8 µg/mL (≈ 185 µM). For the same compound, the inhibition at 6.25 µg/mL in data set [2] was found to be 39%.
For `CC(C)[C@@H]1C[C@@H](OC(c2ccccc2)c2ccccc2)CCN1c1ccccc1` (relative stereo), in data set [1], the CC50 was found to be 97.1 µg/mL (≈ 252 µM). Moreover, the inhibition at 6.25 µg/mL in data set [2] was determined as 7%.
Turning to `CN1CCC(OC(c2ccccc2)c2ccccc2)CC1(C)C` (racemic), in data set [1], the CC50 came out at 105 µg/mL (≈ 338 µM). In addition, at 6.25 µg/mL the inhibition in data set [2] was 18%.
On to `CN1CCC(OC(c2ccccc2)c2ccccc2)CC1.Cl` [DIPHENYLPYRALINE HYDROCHLORIDE], for which the CC50 in data set [1] was 108 µg/mL. Besides, the inhibition at 6.25 µg/mL in data set [2] is 5%. This compound also yielded an MIC in data set [3] of 64 µg/mL.
On to `CC(C)[C@@H]1C[C@@H](OC(c2ccccc2)c2ccccc2)CCN1C` (relative stereo), for which the CC50 in data set [1] was 69.4 µg/mL (≈ 215 µM). The compound also gave an inhibition at 6.25 µg/mL in data set [2] of 12%.
Turning to `c1ccc(C(O[C@H]2CCN(c3ccccc3)[C@H](c3ccccc3)C2)c2ccccc2)cc1` (relative stereo), the CC50 in data set [1] came to 112 µg/mL (≈ 266 µM). In data set [2], this compound showed an inhibition at 6.25 µg/mL of 75%.
